Bioassay records from PubChem.
KCNQ1 act: human KCNQ1 channel potentiation or activation; 310,000 compounds, 0.35% hits; AID 2648; P51787; CHO-K1 KCNQ1, thallium flux FluxOR fluorescence; stronger effect = higher value; B-score at 10 µM;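 active = fluorescence ratio B-score, a plate-corrected score, at least three library SD, with initial intensity B-score within 5 SD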
Target sequence (P51787 whole entry, looked up): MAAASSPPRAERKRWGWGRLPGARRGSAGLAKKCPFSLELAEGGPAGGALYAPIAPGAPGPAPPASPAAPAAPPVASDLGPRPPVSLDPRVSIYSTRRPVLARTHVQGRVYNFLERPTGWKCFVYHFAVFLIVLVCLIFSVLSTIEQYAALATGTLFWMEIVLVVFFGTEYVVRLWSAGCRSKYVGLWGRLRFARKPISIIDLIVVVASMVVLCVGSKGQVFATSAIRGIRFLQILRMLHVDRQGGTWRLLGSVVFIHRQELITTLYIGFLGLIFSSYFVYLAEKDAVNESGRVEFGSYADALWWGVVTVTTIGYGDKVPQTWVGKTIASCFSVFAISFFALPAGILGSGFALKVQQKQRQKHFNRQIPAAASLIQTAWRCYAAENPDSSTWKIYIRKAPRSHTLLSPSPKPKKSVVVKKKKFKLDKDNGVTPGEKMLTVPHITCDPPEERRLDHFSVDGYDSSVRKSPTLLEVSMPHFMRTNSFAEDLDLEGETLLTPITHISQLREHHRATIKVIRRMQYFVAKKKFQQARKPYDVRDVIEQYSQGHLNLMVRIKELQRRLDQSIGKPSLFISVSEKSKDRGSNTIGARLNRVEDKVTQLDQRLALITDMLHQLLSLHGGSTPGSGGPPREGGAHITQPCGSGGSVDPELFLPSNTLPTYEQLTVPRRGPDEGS
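System: Stable KCNQ1 CHO-K1 line | Incubation: 90 min dye loading and 20 min compound exposure, both at room temperature | Measure: Ratio B score | Medium: Assay buffer for compound exposure, DMSO matched across wells | Compound dosing: Single-concentration screen | Probe or stimulus: K+/Tl+ depolarizing stimulus | Measured by: Kinetic FluxOR fluorescence, 10 s baseline plus 110 s post-stimulus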
hERG protect: shields human hERG channel from block by proarrhythmic agents; Q12809; CHO-hERG, FluxOR thallium flux, dofetilide IC70 present; activation (rescue from dofetilide block), less the hit threshold, % at 10 µM; 310,000 compounds, 0.51% hits; AID 1511;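 active = activation above the mean of controls blocked by dofetilide plus 5 SD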;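 also: thallium influx through hERG after potassium depolarization seen as dye fluorescence rise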
Mot1-301 SUMO: blocks SUMOylation pathway, rescuing yeast Mot1-301 growth | growth rescue, % at 18.8 µM | AID 2716 | 320,000 compounds, 1% hits | S. cerevisiae Mot1-301 growth rescue, ATP luminescence, 38.5C; percent above DMSO median, 100 means doubled;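 active = every valid replicate shows activation above 250% relative to neutral control wells; inactive = the rest, any valid replicate at or below 250%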;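 also: OY570 slx delta 5 strain wells were the positive control but not used for scaling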
AI-2 QS modul: modulates the Vibrio harveyi AI-2 quorum sensing system; 300,000 compounds, 0.4% hits; Vibrio harveyi JMH597 AI-2 luminescence/OD600 ratio, 9 h; stronger effect = lower value; strain lacks LuxN and CqsS sensors; 0 = neutral-control median; activity change, % at 7.5 µM; AID 2094; in the data active = activity change below about -75%, passing the limit was not always enough;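 also: luminescence divided by OD600 gain over 9 h not by final OD600 alone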
Cl transport mod: modulates chloride dependent transport by human KCC2; Q9H2X9; 190,000 compounds, 2.2% hits; KCC2 cells, thallium flux FluoZin-2 fluorescence; AID 1456; B-score of Tl+ flux slope (higher = more flux/activation; lower = inhibition) at 10 µM;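 active = thallium flux slope and its plate-corrected score both differing from the plate sample mean at a set confidence after two filtering rounds, in either direction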;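 also: slope of fluorescence scaled to starting intensity during 10 to 20 s after thallium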
KCNQ1 block: human KCNQ1 channel inhibition; CHO-K1 KCNQ1, FluxOR thallium flux fluorescence; stronger effect = higher value; B-score at 10 µM; 310,000 compounds, 1.3% hits;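 active = compounds whose thallium flux B-score, printed positive for inhibition, exceeds three library SD while starting fluorescence stays within three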;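 also: channel opened by potassium depolarization with thallium stimulus after 20 min compound exposure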
KCNQ1 block val: reconfirmed blocker of the human KCNQ1 potassium channel | KCNQ1 cell line, FluxOR thallium flux fluorescence | shares compounds with KCNQ1 block | inhibition, % at 10 µM | 1,600 compounds, 93% hits;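 active = primary screen active, with duplicate mean exceeding buffer control mean plus 3 SD of buffer wells, cut at about 28% in these data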;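 also: 0% = buffer control ratio and 100% = XE991 inhibitor control ratio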
CHO KCNQ1 ctr: counter-screen for KCNQ1 inhibitors: effect in parental CHO cells | shares compounds with KCNQ1 block | parental CHO-K1, FluxOR thallium flux fluorescence ratio; stronger effect = lower value; zero means no signal rise above baseline | fluorescence ratio (Tl flux) at 10 µM | 1,600 compounds, 21% hits | AID 588366;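 active = mean of duplicate thallium-flux fluorescence ratios in parental host cells more than 5 SD below the buffer control mean, cut at about 0.38 in these data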;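 also: ratio is peak minus minimum fluorescence divided by baseline fluorescence; actives read low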
KCNQ1 ephys val: confirmation of human KCNQ1 potassium channel inhibitors by electrophysiology. shares compounds with KCNQ1 block. KCNQ1-CHO cells, automated patch clamp current. calls only at 10 µM. 490 compounds, 20% hits. AID 624120;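 active = KCNQ1 current drop exceeding 3 SD of negative control wells, seen in both duplicate runs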;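 also: steady state current during a 2 s step from -80 to +40 mV; negative values mean current inhibition and positive values mean potentiation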
KCNQ2 spec: selectivity of KCNQ1 inhibitors: inhibition of rat KCNQ2 channel | shares compounds with KCNQ1 block | KCNQ2 cells, FluxOR thallium flux fluorescence | inhibition, % at 10 µM | 1,600 compounds, 71% hits;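 active = mean percent inhibition of the KCNQ2 thallium signal more than 5 SD above the buffer-only control wells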;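 also: KCNQ2 expressed in CHO cells; 0% = buffer control wells and 100% = XE-991 inhibitor control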
KCNQ1 KCNE1 spec: human KCNQ1/KCNE1 inhibition in KCNQ1 specificity screen | shares compounds with KCNQ1 block | KCNQ1/KCNE1 cells, FluxOR thallium flux fluorescence | inhibition, % at 10 µM | 1,600 compounds, 77% hits | AID 652147;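 active = mean percent inhibition of duplicate wells above the buffer-only control mean plus 3 SD of those controls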;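 also: 0% = buffer only wells and 100% = XE-991 inhibitor control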
The depositor's hits bear a star; i = inactive; . = no result given; + = active, no number. The list is not random: actives were taken first. Their share in the collection is about 4.2%.

SMILES	KCNQ1 act	hERG protect	Mot1-301 SUMO	AI-2 QS modul	Cl transport mod	KCNQ1 block	KCNQ1 block val	CHO KCNQ1 ctr	KCNQ2 spec	KCNQ1 KCNE1 spec	others
CC(C)=CCc1cc(-c2oc3cc(O)cc(O)c3c(=O)c2O)ccc1O	i	-12.8	-8.1	14.7	.	i	.	.	.	.
O=C(CSc1ccc([N+](=O)[O-])cc1)Nc1ccccc1N1CCOCC1	.	.	2.6	.	.	.	.	.	.	.
Cc1ccc(NC(=O)C(c2ccc(Cl)cc2Cl)N2CCCC2)cc1 (stereo not given)	i	-9.3	-6.1	8.0	0.499	8*	91.5*	0.383	i	152.5%*	KCNQ1 ephys val=+
Cc1nc2ccc(NS(=O)(=O)c3ccc4c(c3)OCCO4)cc2s1	i	-8.4	-22.7	28.3	0.0461	10*	98.5*	0.494	69.0%*	90.0%*	KCNQ1 ephys val=i
O=C(Nc1ccccc1N1CCCCC1)c1ncoc1-c1cccc(F)c1	i	-12.1	1.1	-1.9	0.868	i	.	.	.	.
CCOC(=O)Cc1csc(NC(=O)c2c(O)c3c(n(CC(C)C)c2=O)CCCC3)n1	i	-13.9	-9.6	3.3	-0.483	7*	79.0*	0.483	72.3%*	107.0%*
CN1/C(=C\C=C2/SC(=S)N(CC(=O)O)C2=O)C(C)(C)c2ccccc21	i	-43.7	-8.6	-6.1	i	24*	+	0.0445*	i	i
C#CCNc1nc(CC)nc2c1nnn2Cc1ccccc1F	i	-1.8	-5.6	7.0	.	i	.	.	.	.
O=C(c1ccc2c(c1)OCO2)N(Cc1ccco1)C1(C(=O)NC2CCCCC2)CCCCC1	i	-9.9	9.9	10.4	-0.787	6*	80.0*	0.364*	88.7%*	77.5%*
COc1ccccc1NC(=O)C1CCCN(c2nc(C)cc(C)n2)C1 (stereo not given)	i	-10.6	9.7	-7.6	-0.722	i	.	.	.	.
c1ccc(CC2CCN(C3=Nc4cccc5cccc3c45)CC2)cc1	i	-34.9	21.1	23.5	-0.916	13*	150.0*	0.344*	121.3%*	135.0%*
CSc1nc(-c2ccccc2)nc(SC)c1C(C)=O	i	-7.5	15.2	15.3	1.51	i	.	.	.	.
O=C(Nc1ccc(NC(=O)c2ccco2)cc1)c1ccco1	i	-0.4	9.7	10.0	.	i	.	.	.	.
COC(=O)c1ccccc1NC(=O)N1c2ccccc2Sc2ccccc21	i	-8.9	-11.8	3.4	-0.125	i	.	.	.	.
Cn1ncc2c(N3CCN(c4ccc(Cl)c(Cl)c4)CC3)ncnc21	i	-15.8	.	8.2	-0.541	10*	103.0*	0.483	i	61.0%*	KCNQ1 ephys val=i
CCOC(=O)c1cnc(SC)nc1Oc1cccc(NS(=O)(=O)c2ccccc2)c1	i	-15.7	178.1	-2.8	.	7*	56.5*	0.448	93.0%*	49.5%*
COc1ccccc1N=Nc1nc(-c2ccccc2)c(-c2ccccc2)[nH]1	i	-27.7	21.9	18.8	-0.661	i	.	.	.	.
COc1ccc(O[C@@H]2O[C@H](COC(C)=O)[C@@H](OC(C)=O)[C@H](OC(C)=O)[C@H]2NC(C)=O)cc1	i	-2.0	68.1	19.5	2.22	i	.	.	.	.
c1ccc2c(N3CCCCC3)nc(N3CCCC3)nc2c1	i	-20.9	154.1	21.7	-0.0077	9*	36.5*	0.512	i	i
CCOc1ccccc1N(CC(=O)N1CCCCCC1)S(C)(=O)=O	i	-12.6	.	19.3	-1.22	i	.	.	.	.
CC(NC(=S)NC1CCCCC1)c1ccc(C(C)(C)C)cc1 (stereo not given)	i	-5.2	26.9	10.3	.	8*	104.5*	0.558	i	77.0%*	KCNQ1 ephys val=i
Cc1nn(C)cc1S(=O)(=O)N1CCCCC1C (stereo not given)	i	-0.7	2.2	12.1	.	i	.	.	.	.
Cc1cccc(C)c1NC1=NCCCCC1	i	-12.5	66.8	5.6	-0.205	i	.	.	.	.
Cn1cnnc1SCCOc1ccc(Cl)cc1	i	-6.5	5.2	-2.2	.	i	.	.	.	.
CC(C)Oc1ccc(-c2nc(NCC3CCCO3)c3ccccc3n2)cc1 (stereo not given)	i	-14.2	0.8	-25.3	-0.954	8*	98.5*	0.456	108.3%*	120.5%*	KCNQ1 ephys val=i
SMILES	KCNQ1 act	hERG protect	Mot1-301 SUMO	AI-2 QS modul	Cl transport mod	KCNQ1 block	KCNQ1 block val	CHO KCNQ1 ctr	KCNQ2 spec	KCNQ1 KCNE1 spec	others
CCOc1ccc(NC(=S)NCc2ccc3c(c2)OCO3)cc1	i	-7.7	-4.9	7.8	0.312	6*	39.5*	0.429	95.7%*	38.0%*
COc1ccc(NCc2nnc(SCC(=O)N3CCCc4ccccc43)o2)cc1	i	-8.3	8.5	7.3	.	i	.	.	.	.
O=c1c2sc3nc(N4CCOCC4)c4c(c3c2ncn1CCc1ccccc1)CCCC4	i	-10.5	1.7	19.9	.	9*	102.5*	0.445	92.0%*	103.0%*	KCNQ1 ephys val=i
CC(C)NC(=O)c1ccccc1NS(=O)(=O)c1ccc(Br)s1	i	-9.8	.	46.9	.	8*	0.0	0.503	i	55.5%*
CC(C)=CCc1c(O)cc2oc3c(CC=C(C)C)c(O)c(O)c(CC=C(C)C)c3c(=O)c2c1O	i	-33.7	14.2	-1.9	0.356	16*	150.5*	0.346*	123.7%*	+
CCOC(=O)c1cc(C(C)(C)C)oc1CNC(=O)c1c(C)oc2c1CCCC2	i	-23.1	207.4	-2.3	0.207	10*	141.0*	0.383	120.3%*	142.5%*	KCNQ1 ephys val=i
O=C(NC(=S)Nc1ccccc1N1CCOCC1)c1ccc(Br)cc1	i	-5.2	-15.0	9.9	.	i	.	.	.	.
O=C1c2ccccc2C(=O)N1CSc1nnc2c3ccccc3n(CCc3ccccc3)c2n1	i	-12.9	-11.8	2.3	-1.31	6*	42.5*	0.501	77.7%*	i
CC1Cc2nc(SCC(=O)N3CCN(c4ccccc4)CC3)n(CCc3ccccc3)c(=O)c2S1 (stereo not given)	i	-26.3	333.7	27.2	-0.515	8*	70.0*	0.438	84.0%*	175.0%*
